# Results: the EternaBench riboswitch data
# Test system: MS2 coat protein
# Assay: apparent Kd, MS2 coat protein; higher = weaker binding; RNA-MaP array; FMN 200 µM where present
# Summary of the method: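 SNAP-549-labelled MS2 coat protein, doubled from 0.7 or 1.5 nM to 3 µM, was titrated over designs transcribed by stalled E. coli RNA polymerase on Illumina sequencing-chip clusters. Titrations were run without and then with constant ligand in 100 mM Tris-HCl pH 7.5, 80 mM KCl, 4 mM MgCl2, BSA, DTT, yeast tRNA and Tween-20. The apparent Kd is the median of filtered per-cluster fits to green signal normalised to red-channel RNA signal and control-cluster median Fmax.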
# [1] = designed as: OFF switch for flavin mononucleotide, no ligand
# [2] = ligand present: flavin mononucleotide, designed as: OFF switch for flavin mononucleotide
# [3] = designed as: ON switch for flavin mononucleotide, no ligand
# [4] = ligand present: flavin mononucleotide, designed as: ON switch for flavin mononucleotide
sequence,measurement,setting,value
GGUGGACAUGAGGAUCACCCAUGUGAGGAUAUCGGCCGGCUCGUGGUGGCUGGCUUCUCGAGAAGGCGCAUAGU,apparent Kd,[1],69.4 nM
same,apparent Kd,[2],118 nM
GUCCGAAGGGAGAAGGGCUAGGAGGUCCAGCUUAUGUGUGUUGCAACAUGAGGAUCACCCAUGUAGCAGGAUAUCCCUCGUACA,apparent Kd,[1],44.5 nM
same,apparent Kd,[2],333 nM
AAAUUCAGAGGAUAUGCGCAUAGAUAAGACUUUUUUUCUUAACAUGAGGAUCACCCAUGUAGAAGGCUGUAAUA,apparent Kd,[1],18.4 nM
same,apparent Kd,[2],16.7 nM
GCUUUAUUGGUCAGGAUAUACAUUUGUUACUCUUUGUAGAAGGGACAUGAGGAUCACCCAUGUACUUUACAUUC,apparent Kd,[1],16 nM
same,apparent Kd,[2],17.4 nM
GUGUACAGAGGAUAUACAUGGGCAUGGAAACAUGCAUCUUCACAUGAGGAUCACCCAUGUAGAAGGCUGUACAC,apparent Kd,[1],34.7 nM
same,apparent Kd,[2],21.3 nM
AUCAGCUCGUCAGGAUAUACGUCAUUGCGUCAGCAGUGUGGUAAGAUCACAUGAGGAUCACCCAUGUAGAAGGGACGAGCUGAU,apparent Kd,[1],13.9 nM
same,apparent Kd,[2],286 nM
AAAACGAUGUGAGGAUAUCACCGCUGUGACGGCUGAGAAGGCACAUGAGGAUCACCCAUGUGCAGGCGUGUGUGGGUAAUCCAA,apparent Kd,[1],186 nM
same,apparent Kd,[2],139 nM
GCUUUUCUAGCCAAGUGGUAGAGCGCAGAAGGCCAACAUGAGGAUCACCCAUGUAUAAAGAACAUGGAGGAUAUGCGUCACCUU,apparent Kd,[3],73.7 nM
same,apparent Kd,[4],6.5 nM
ACAAAUGGAGGAUAUACAUGAGGAUCACCCAUGUUUAUCCUACAUAUGUGAUCCUCAUGUAGAAGGCCAUAUGA,apparent Kd,[1],11 nM
same,apparent Kd,[2],10.6 nM
AGCGUGUGAGGAUAUGCGGACUCCGGUAAAUCUGGAGUCCAGUAGAAGGCACAUGAGGAUCACCCAUGUGAGAU,apparent Kd,[1],35.8 nM
same,apparent Kd,[2],124 nM
GGAGCGAGCACAGGAUAUAGGCUAAAGGCUAGUCUAGAAGGGUGGGAUCAGACAUGAGGAUCACCCAUGUGUGUUUUUGCUCCA,apparent Kd,[3],86.3 nM
same,apparent Kd,[4],686 nM
CCGGAAAGGAAGGAUAUGCUAGACGAAAGUCUAGCAGAAGGUCCUACAUGAGGAUCACCCAUGUGUCCUACCGG,apparent Kd,[1],47.2 nM
same,apparent Kd,[2],60.5 nM
GCCGUGAUAGCAGGAUAUGCUCCGGUUGCUCAUACAUGAGGAUCACCCAUGUCACGUGCGGUGGUGCAGAAGGGUUGAAGCGAU,apparent Kd,[3],764 nM
same,apparent Kd,[4],209 nM
ACACGACAUGAGGAUCACCCAUGUGAGGAUAUCGAUCUACACUAUGCCCAUAGUCUCUCGAGAAGGCACACUAA,apparent Kd,[1],30.6 nM
same,apparent Kd,[2],31.7 nM
CACGGAUAGUAGAAGGGUGACAUGAGGAUCACCCAUGUACACAUGCGUAUUAAAGUAUGUGAUCCACAGGAUAUACUAUCCGUG,apparent Kd,[3],776 nM
same,apparent Kd,[4],93.8 nM
UAUAUUUUUAUAGGAUAUGGAUAUGAUGCAUAUCCAGAAGGGUGAAUAUAAUAUUUUCUGUACAUGAGGAUCACCCAUGUUUAG,apparent Kd,[3],116 nM
same,apparent Kd,[4],46.9 nM
GUAGUGUGAGGAUAUGAUUAAUAGAAGGGAAUGCGACUGCAUCAGAAGGCACAUGAGGAUCACCCAUGUAUGAA,apparent Kd,[1],19.5 nM
same,apparent Kd,[2],29.2 nM
UUUUAACAUGAGGAUCACCCAUGUCGUUCAAAUCAAGGAUAUCAAGCGUGUGCGCACGCUUGAGAAGGUGAAGCUC,apparent Kd,[3],54.2 nM
same,apparent Kd,[4],191 nM
AACCUAUUACAGAAGGCCAGCUACAUGAGGAUCACCCAUGUCGAGUCAUGGAGGAUAUGUAGUAAUUUACUCGCAGAUAAGUGC,apparent Kd,[3],22.6 nM
same,apparent Kd,[4],4.45 nM
CUGAGCUGAGGAUAUACAUGAGGAUCACCCAUGUGUUCCAGCUUGCGUACAGGCAGAUGUAGAAGGCAGUUCGG,apparent Kd,[1],41.4 nM
same,apparent Kd,[2],102 nM
CCUUUUGUAUAAGGAUAUGUAACAAGGUGUAGGCUGGUAGGACUUGCGCUUACAGAAGGUAUACAUGAGGAUCACCCAUGUCGA,apparent Kd,[1],22.2 nM
same,apparent Kd,[2],107 nM
GCACGGUAUGUAGGAUAUGCAUAGCAUUGCUAUGCAGAAGGACAUGAGGAUCACCCAUGUAUGUAUUCCAUACUAAUCCCGUGU,apparent Kd,[1],5.55 nM
same,apparent Kd,[2],5.2 nM
UCGUGAAGGAUAGGAUAUGGACAUGAGGAUCACCCAUGUACAUGGGAAUGUAUACUGAAUUUGUACUAGAAGGGUUACAUAAAU,apparent Kd,[1],49.8 nM
same,apparent Kd,[2],36.6 nM
GGGCCGUAGUAGAAGGGAUAUACGAUUGGUAUAUCAGGAUAUACAUGAGGAUCACCCAUGUUCUAACAGUGAUAGUCCUCCCUA,apparent Kd,[1],23 nM
same,apparent Kd,[2],54.8 nM
CGUAACUGCAUAGGAUAUUGAUACAUGAGGAUCACCCAUGUUUUUCGGAUUAUAUAUCUACUUAGCAAGAAGGAUGGAGUUACG,apparent Kd,[3],7.09 nM
same,apparent Kd,[4],5.15 nM
GGUGCAUAUGAGAAGGCGAUCAUGAAACAUGAUCGAGGAUAUCAUGUAAACAUGAGGAUCACCCAUGUAUGGGAAUAAUGCACC,apparent Kd,[3],112 nM
same,apparent Kd,[4],10.4 nM
AGCAUGUUAGGAUAUGCGAAGUCAGGACACACACUGACGAAGCAGAAGGAACAUGAGGAUCACCCAUGUAAGCA,apparent Kd,[1],71.8 nM
same,apparent Kd,[2],45.7 nM
AAAACUUCAGAGAAGGACCCAUUGGCGUAAUGGGUAGGAUAUCUGACUUGAGGUGUCCUGACAUGAGGAUCACCCAUGUAUAAA,apparent Kd,[1],381 nM
same,apparent Kd,[2],46 nM
AAGAAGUCAGGAUAUCCAUGGCGGCACUUGCGUGGUGGCGUGGAGAAGGGACAUGAGGAUCACCCAUGUAAAGG,apparent Kd,[1],149 nM
same,apparent Kd,[2],173 nM
AAGUAUAGAGGAUAUAGUAGGUACAACAUGAGGAUCACCCAUGUUCUUCAUAACGUAUUUCUAGAAGGCUGAUAAA,apparent Kd,[1],156 nM
same,apparent Kd,[2],353 nM
CGUGCGUAUGUGAGGAUAUGCUGGUCCUUGGAUCGGCAGAAGGUACAUGAGGAUCACCCAUGUGGUGUCGUUCU,apparent Kd,[1],252 nM
same,apparent Kd,[2],292 nM
GGUUGUCAUAGUCAUCCUUAACGAACAUGAGGAUCACCCAUGUAGGAUAUGCUACUCAAAGAGUAGCAGAAGGGCGUGUGUCUU,apparent Kd,[1],56.6 nM
same,apparent Kd,[2],62.9 nM
GUAUAUAGUGUGAGGAUAUGCUGGUCCUUGGAUCAGCAGAAGGCACAUGAGGAUCACCCAUGUAGUUUAUUAUG,apparent Kd,[1],19.7 nM
same,apparent Kd,[2],78 nM
GGGCCCGGAGGAUAUACAUGAGGAUCACCCAUGUAUGUGUGUGUUAUUGCGCGCGCGUGUAGAAGGCCGGGCCC,apparent Kd,[1],19.9 nM
same,apparent Kd,[2],80.2 nM
CACACAUGAGGAUCACCCAUGUCGUGGGCGGAAAACUGUGCACAGGAUAUGGUGAGUGCAACUCACCAGAAGGGUGGUCAGGAA,apparent Kd,[3],122 nM
same,apparent Kd,[4],63 nM
UUCAUGUAAGGAUAUGCGGGCGGGCGCGUUUGUGUUUGUUUGUAGAAGGUACAUGAGGAUCACCCAUGUACUGG,apparent Kd,[1],22 nM
same,apparent Kd,[2],68.2 nM
AGUGUGUUAGGAUAUCGGAUAUGCUGGAGGAGGUGGAUUUACGAGAAGGAACAUGAGGAUCACCCAUGUAGGAG,apparent Kd,[1],37.1 nM
same,apparent Kd,[2],35.6 nM
AGAUGGUAUAUAGGAUAUCAUGUGCAAACAUGAGGAUCACCCAUGUAGAGACGUCAGUCUAAUAAUGAGAAGGAUAUACCAUCU,apparent Kd,[3],37.1 nM
same,apparent Kd,[4],9.97 nM
ACUUACUGAGGAUAUACAUAGAUUUACAUGAGGAUCACCCAUGUUCCUCUAUGUAUAUAUGUAGAAGGCAGAAGGU,apparent Kd,[1],24.6 nM
same,apparent Kd,[2],77.8 nM
AGCUACGUUUCGUAGCAGUGUCAUCGAGAAGGCCUUAAAACAUGAGGAUCACCCAUGUAUGCAUGGGAGGAUAUCGAUGAUACA,apparent Kd,[3],31.7 nM
same,apparent Kd,[4],6.98 nM
CAGGUCUGAGGAUAUCCAUCUUCAUACAUGAGGAUCACCCAUGUUUCCCUCUGGGUUUUCGGAGAAGGCAGUUUUU,apparent Kd,[1],358 nM
same,apparent Kd,[2],293 nM
UAUGAAUGAGGAUAUGCAUAGUAGACUCCUCAUUUCUUCGGACAUGAGGAUCACCCAUGUAGAAGGCGUUGCGU,apparent Kd,[1],33.1 nM
same,apparent Kd,[2],58 nM
